Screens (PubChem)
Compounds with a hit are over-represented: about 0.77% of the library has one in this group of screens.
S1P4 ag: agonists of human S1P4 receptor | 0.35% of 220,000 active | AID 1509 | S1P4-expressing cell line, agonist reporter assay | O95977 | activation, % at 4.98 µM; in the data active = activation above about 11%;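 also: 0% = DMSO vehicle and 100% = reference agonist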
Target sequence (O95977 whole entry, looked up): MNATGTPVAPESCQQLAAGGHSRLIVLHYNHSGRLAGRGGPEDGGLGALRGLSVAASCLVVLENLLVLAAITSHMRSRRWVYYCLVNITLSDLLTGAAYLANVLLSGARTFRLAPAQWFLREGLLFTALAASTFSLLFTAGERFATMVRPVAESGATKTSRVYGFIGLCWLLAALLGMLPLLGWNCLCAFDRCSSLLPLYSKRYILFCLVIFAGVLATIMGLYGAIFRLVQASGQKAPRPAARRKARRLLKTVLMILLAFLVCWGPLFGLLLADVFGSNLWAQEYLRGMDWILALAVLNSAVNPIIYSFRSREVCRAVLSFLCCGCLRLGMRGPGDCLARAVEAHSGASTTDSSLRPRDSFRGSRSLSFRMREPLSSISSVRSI
S1P3 antag-1: blocks the human S1P3 receptor; 0.27% of 170,000 active; AID 485; CHO S1P3 NFAT-BLA reporter, FRET fluorescence, antagonist mode; Q99500; inhibition, % at 4.98 µM;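 active = inhibition above the plate cutoff, the mean inhibition of test wells on that plate plus 3 SD, cut at about 28% in these data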;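 also: cells challenged with S1P at its EC80 of 0.8 µM; blue over green emission ratio from cleaved BLA substrate after 4 h stimulation; 0% = S1P-stimulated wells and 100% = unstimulated DMSO-only wells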
Pf gamet viab: inhibitors of late stage P. falciparum gametocyte viability. P. falciparum stage V gametocytes, ATP luminescence, 24 h. inhibition, % at 10.9 µM. 0.065% of 150,000 active;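 active = inhibition above the mean plus 3 SD of compounds within the control limits, set per campaign, cut at about 38% in these data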;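 also: 0% = DMSO wells and 100% = medium only without gametocytes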
Calb biofilm kill: mixtures killing C. albicans biofilm | C. albicans biofilm persisters + clotrimazole, fluorescence viability; primary screen in compound mixtures of four per well | inhibition, % at 7.6 µM | 0.02% of 120,000 active;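 active = inhibition above 30.3% in the primary screen of four-compound pools, then above 30% when the compound was retested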;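 also: compounds exposed to preformed 24 h biofilms for 48 h; 0% = untreated biofilm control and 100% = clotrimazole plus chlorhexidine kill blank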
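System: C. albicans CAF4-2 wild-type biofilms; Medium: RPMI/MOPS medium, pH 7.0; Reagent: Clotrimazole, 50 µg/mL; Times: biofilm formation 24 h, compound exposure 48 h, 37 °C; Detection: 2-h Alamar Blue fluorescence, 535/590 nm excitation/emission; Evaluation: percent inhibition of biofilm viability.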
S1P4 antag: blocks the human S1P4 receptor; O95977; S1P4-expressing cells, antagonist mode, reporter read-out; 0.26% of 220,000 active; inhibition, % at 4.98 µM; in the data active = inhibition above about 29%;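 also: 0% = wells stimulated with agonist and 100% = vehicle wells without agonist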
S1P3 antag-2: confirmation of human S1P3 receptor antagonists; shares compounds with S1P3 antag-1; CHO S1P3 NFAT-BLA reporter, FRET, antagonist mode; inhibition, % at 4.98 µM; 30% of 240 active;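 active = inhibition above the hit threshold that was computed for the earlier primary screen, cut at about 30% in these data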;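 also: 0% = S1P-stimulated wells and 100% = unstimulated DMSO-only wells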
S1P4 antag conf: human S1P4 antagonism, confirmation. shares compounds with S1P4 antag. S1P4-expressing cell line, antagonist mode, reporter read-out. inhibition, % at 4.98 µM. 71% of 520 active; in the data active = inhibition above about 30%
S1P1 antag: human S1P1 antagonism as S1P4 antagonist counter-screen. cell-based S1P1 antagonist counterscreen, inhibition. AID 1564. 37% of 520 active. shares compounds with S1P4 antag. inhibition, % at 4.98 µM; in the data active = inhibition above about 40%;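 also: receptor stimulated with S1P near its EC80; 0% = agonist stimulated wells and 100% = vehicle only wells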
Target sequence (P21453 whole entry, looked up): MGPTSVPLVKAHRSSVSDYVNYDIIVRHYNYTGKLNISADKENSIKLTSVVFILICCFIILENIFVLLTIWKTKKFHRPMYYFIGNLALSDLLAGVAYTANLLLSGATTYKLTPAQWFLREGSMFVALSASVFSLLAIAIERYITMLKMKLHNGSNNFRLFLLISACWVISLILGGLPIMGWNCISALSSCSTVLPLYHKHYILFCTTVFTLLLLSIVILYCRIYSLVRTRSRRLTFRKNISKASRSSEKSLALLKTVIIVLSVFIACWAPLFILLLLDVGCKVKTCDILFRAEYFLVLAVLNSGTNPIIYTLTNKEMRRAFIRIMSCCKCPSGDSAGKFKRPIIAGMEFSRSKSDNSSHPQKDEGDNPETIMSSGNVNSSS
Numbers without * were called inactive; nt = no result given.

SMILES | S1P4 ag | S1P3 antag-1 | Pf gamet viab | Calb biofilm kill | S1P4 antag | S1P3 antag-2 | others
CCCc1nc2c(=O)n(C)c(=O)nc-2n(C)n1 | 2.3 | 72.0* | nt | 3.8 | 54.5* | 106.7* | S1P4 antag conf=88.6*;S1P1 antag=55.8*
CCC(C)(C)NC(=O)C1CC(=O)N(CCc2ccc(F)cc2)C1 (stereo not given) | nt | nt | 4.7 | nt | nt | nt
CC(C(=O)Nc1ccccc1Br)c1ccc([N+](=O)[O-])cc1 (stereo not given) | -1.0 | 6.0 | -6.9 | 25.7 | -8.7 | nt
CCCCCCCn1ccc(=N)cc1 | -2.8 | nt | -15.4 | nt | -15.9 | nt
c1ccc(CCNc2ncnc3ccccc23)cc1 | 4.5 | 44.4* | -2.8 | 13.4 | -19.8 | 33.2*
COCCn1c(=NC(=O)c2cc(Cl)sc2Cl)sc2cc(S(N)(=O)=O)ccc21 | 1.4 | 2.1 | -11.8 | 12.5 | -14.3 | nt
Cc1ccc(Nc2nc(-c3cccnc3)nc3ccccc23)cc1 | 0.9 | 35.1* | -12.8 | 1.9 | -4.4 | 13.9
C=CCn1c(O)c(C=Nc2ccc(CN3CCCCC3)cc2)c(=O)[nH]c1=S | 0.2 | 42.3* | -1.0 | 11.2 | -17.6 | -6.4
Cc1ccc(-c2cc(C(F)(F)F)c(C#N)c(=O)[nH]2)cc1 | -0.7 | -12.0 | -11.7 | 4.8 | -0.6 | nt
COc1ccc(NS(=O)(=O)c2cccc(NC(=O)c3ccc(Cl)nc3)c2)cc1 | -0.8 | 33.2* | 4.0 | 12.1 | 12.0 | 11.4
O=C(Nc1ccc(Br)cc1)C(c1ccccc1)c1ccccc1 | -1.0 | 57.0* | nt | 23.8 | 1.1 | 68.6*
CC(C)CC(c1nnnn1CCc1ccccc1)N1CCN(C(=O)c2ccco2)CC1 (stereo not given) | 0.1 | -5.4 | 9.9 | nt | -1.8 | nt
Cc1ccc(NC(=O)C(c2ccccc2)C2CCCC2)cc1 (stereo not given) | 4.4 | 59.8* | -17.8 | 1.3 | -5.6 | 70.1*
CCCCNc1ccc2c3c(cccc13)C(=O)N(CCCC)C2=O | 0.2 | 46.6* | 6.0 | 12.8 | 45.1* | 58.7* | S1P4 antag conf=67.4*;S1P1 antag=97.8*
CCOC(=O)CNS(=O)(=O)c1ccc(S(=O)(=O)NC2CC2)cc1 | nt | nt | -2.7 | nt | nt | nt
CO/N=C/c1ccc(Oc2ccc(C)cc2)nc1 | -1.0 | nt | -18.0 | nt | 4.6 | nt
COc1cnc(-c2ccccn2)nc1NC(C)C | 1.0 | 28.6* | 2.5 | -1.8 | -4.4 | 18.7
O=C(NC(=S)NCCCN1CCOCC1)c1ccc([N+](=O)[O-])cc1 | -0.5 | -9.0 | nt | 8.3 | -0.7 | nt
CC(=O)C[C@H](O)CC(=O)[C@H]1OC(=O)CC/C=C\Cc2ccccc21 | nt | nt | -39.6 | nt | nt | nt
O=C(Nc1ccc(F)cc1F)c1c(C(F)(F)F)ccnc1Oc1ccc(Cl)cc1 | -1.8 | 44.2* | 14.1 | 14.9 | -0.8 | 55.5*
CCn1c(=O)c2cc(C(=O)N3CCOCC3)sc2c2ccccc21 | 0.1 | -29.6 | nt | nt | -5.4 | nt
CC(=O)c1c(C)[nH]c(C(=O)NC(C)c2ccccc2)c1C (stereo not given) | -3.0 | 37.8* | 10.3 | 8.1 | -5.4 | -11.4
O=C1c2nccnc2C(=O)N1c1ccc(C(F)(F)F)cc1 | -0.2 | -10.3 | nt | 1.5 | -17.6 | nt
CCCCCCCCCn1ccc(=N)cc1 | 1.5 | 30.1* | 9.5 | 19.4 | -7.0 | 2.8
COc1ccc2cc3cc(C(=O)NCc4ccc5c(c4)OCO5)oc3nc2c1 | -0.1 | -7.1 | nt | nt | -31.3 | nt
SMILES | S1P4 ag | S1P3 antag-1 | Pf gamet viab | Calb biofilm kill | S1P4 antag | S1P3 antag-2 | others
N=Nc1c(O)n(CC(=O)Nc2ccccc2)c2ccccc12 | nt | nt | 8.4 | nt | nt | nt
COc1cc(NC(=O)Nc2ccc3c(c2)OCO3)cc(OC)c1OC | 1.2 | -2.9 | -7.4 | 0.2 | -10.2 | nt
OCCNCCCOc1cc(Cl)ccc1Cl | 1.9 | 36.4* | 15.2 | 14.0 | 2.5 | -8.8
Cc1ccc(S(=O)(=O)N(C)c2ccc(OCC(=O)Nc3cccc(-n4cnnn4)c3C)cc2)cc1 | -0.7 | 8.0 | -5.4 | 11.7 | 14.5 | nt
Cc1ccc(NC(=O)C(OC(=O)c2ccccc2Cl)c2ccccc2)cc1Cl (stereo not given) | 2.5 | 29.3* | 8.8 | 14.3 | -15.8 | 40.1*
O=C(NCc1ccco1)C(=S)N1CCCCC1 | 1.6 | 28.4* | 27.3 | 5.0 | 2.9 | -10.5
O=C(/C=C/c1ccco1)Nc1sc2c(c1C(=O)O)CCC2 | -0.5 | nt | nt | nt | -15.5 | nt
C1=C(CCNc2ncnc3c2[nH]c2ccccc23)CCCC1 | 3.5 | 40.9* | 9.7 | 26.5 | -14.3 | 27.9
O=C(NC1(N2CCOCC2)CC1)c1ccc(Cl)cc1 | -1.2 | 0.3 | nt | 3.3 | -1.0 | nt
Nc1ccc(N(CCO)CCO)cc1 | 2.8 | -5.7 | -14.2 | -0.7 | -5.3 | nt
Cc1cc(C)cc(C(=O)Nc2ccncc2)c1 | nt | nt | -3.7 | nt | nt | nt
Cc1cc(C)c(NS(=O)(=O)c2ccc(NC(=O)/C=C/C(=O)O)cc2)c(C)c1 | 3.0 | 5.9 | 9.1 | 24.9 | -30.2 | nt
O=C(O)/C=C/C(=O)Nc1ccc(Oc2ncnc3cc(Cl)ccc23)nc1 | -2.0 | -1.0 | nt | 20.8 | -2.3 | nt
N#Cc1c(NC(=O)/C=C/c2ccco2)sc2c1CCCC2 | 1.9 | 29.3* | 3.0 | 13.5 | 2.3 | 28.7*
O=C1S/C(=C/c2ccccc2)C(=O)N1CC(O)Cn1c2ccccc2c2ccccc21 (stereo not given) | -0.2 | 39.8* | nt | 24.8 | -9.1 | -18.3
CN(Cc1cc2ccccc2[nH]c1=O)C(=O)c1cccs1 | 0.4 | -9.3 | -7.5 | 25.6 | -6.3 | nt
COC(=O)c1scc2c(=O)cc(C(F)(F)F)[nH]c12 | 1.4 | 32.3* | -16.3 | 19.8 | 34.5* | 23.5 | S1P4 antag conf=68.8*;S1P1 antag=51.5*
COc1cc(/C=C2\SC(=O)N(c3ccc(O)cc3)C2=O)cc(OC)c1OC | 2.7 | 30.6* | -12.2 | 19.1 | -19.2 | -0.9
CC(C)(C)NC(=S)N/N=C\c1ccc(-c2ccc([N+](=O)[O-])cc2)o1 | -2.6 | 69.6* | -1.4 | 13.0 | 44.7* | 73.0* | S1P4 antag conf=82.6*;S1P1 antag=133.7*
O=[N+]([O-])c1ccc(/C=C/C2=NN(c3ccccc3)C(c3ccco3)C2)o1 (stereo not given) | 0.8 | 38.5* | 4.6 | 7.2 | -10.8 | 8.8
CNc1nc2cc([N+](=O)[O-])c([N+](=O)[O-])cc2nc1NC | -1.6 | 54.1* | -5.9 | 16.6 | -6.4 | 34.1*
Cc1ccc(-c2nc(NC(=O)c3ccc(S(=O)(=O)N(CCC#N)CCC#N)cc3)sc2-c2ccccc2)cc1 | 1.4 | 5.8 | 11.2 | 11.9 | -23.4 | nt
COc1cccc2c1OCC(C(=O)O)C2 (stereo not given) | 1.8 | -7.3 | nt | -5.4 | -7.5 | nt
Cc1nnc(SCC(=O)NCC(=O)Nc2ccc(F)c(F)c2F)n1Cc1ccccc1 | 1.4 | 5.2 | 8.2 | 4.0 | -3.2 | nt
O=C(/C=C/c1ccccc1Cl)c1ccc(O)cc1 | 1.4 | 2.2 | nt | 15.8 | -9.6 | nt
